# Published values from different studies.
# Each line is one published result; the experiments were not run side by side.
# Target: Ribosomal protein S6 kinase beta-1 (RPS6KB1, Homo sapiens, UniProt P23443)
SMILES,observed,technique,tested at,remaining binding [%]
O=C(Nc1c[nH]nc1C(=O)NC1CCNCC1)c1cc(F)cc(F)c1,binding,competition with immobilised ligand,1 µM,99
CN(C)c1nccc(-c2cnn3ncccc23)n1,binding,,1 µM,100
CCC(=N\O)/C(C)=C/c1ccc(F)cc1,cell-free assay,competition with immobilised ligand,1 µM,66
O=C(NCCCN1CCOCC1)c1ccc(Nc2ncc(Cl)c(-c3ccc(Cl)s3)n2)cc1,binding,competition with immobilised ligand,1 µM,38
C[C@@H]1CCN(c2nccc(-c3cnn4ncccc34)n2)C1,binding,,1 µM,87
O=C(c1ccc(Nc2nccc(-c3cc4ccccc4s3)n2)cc1)N1CCC(N2CCCC2)CC1,binding,competition with immobilised ligand,1 µM,79
N#CC1(c2ccccn2)CCN(Cc2cc(C(=O)N3CCCC3)c(=O)n3ccccc23)CC1,binding,competition with immobilised ligand,1 µM,34
C=CC(=O)N1CCC(C(=O)NCC(=O)N2CCN(c3nc(-c4cnc(N)nc4C(F)F)nc(N4CCOCC4)n3)CC2)CC1,binding,competition with immobilised ligand,1 µM,56
COc1cnc(Nc2cccc(S(N)(=O)=O)c2)nc1N1CCN(c2ccccc2)C(=O)C1,binding,competition with immobilised ligand,1 µM,71
O=C(c1ccc(Nc2ncc(Cl)c(-c3ccc(Cl)s3)n2)cc1)N1CCC(N2CCCC2)CC1,binding,competition with immobilised ligand,1 µM,21
NS(=O)(=O)c1cc(NC(=O)Cc2ccccc2)ccc1Oc1cccc(Cl)c1,cell-free assay,competition with immobilised ligand,1 µM,69
Nc1ncc2c(n1)-c1c([nH]c3ccc(C#CC4CC4)cc13)CCCC2,binding,competition with immobilised ligand,1 µM,72
CN(CCCC(F)(F)F)c1nccc(-c2cnn3ncccc23)n1,binding,,1 µM,100
O=C(NS(=O)(=O)c1ccc(NCC2CCOCC2)c([N+](=O)[O-])c1)c1ccc(N2CCN(Cc3ccc(C(F)(F)F)cc3-c3ccc(Cl)cc3)CC2)cc1Oc1cnc2[nH]ccc2c1,cell-free assay,competition with immobilised ligand,1 µM,81
CN(c1nccc(-c2cnn3ncccc23)n1)C1CC1,binding,,1 µM,100
C[C@@H](c1ccc(-n2cnc3c(N)ncnc32)cc1)N1CCc2nn(C)c(Cc3ccccc3)c2C1=O,binding,competition with immobilised ligand,0.1 µM,67
C[C@H](NC(=O)c1cnc2n1[C@](C)(Cc1ccc(C#N)cc1)C(=O)N2c1cc(Cl)c(F)c(Cl)c1)C(=O)NC1(c2ccccn2)CC1,cell-free assay,competition with immobilised ligand,1 µM,100
N[C@@H]1CCN(c2nccc(-c3cnn4ncccc34)n2)C1,binding,,1 µM,100
C[C@@H](c1cccc(C#N)c1)n1cc(Cl)cc(C(N)=O)c1=N,cell-free assay,competition with immobilised ligand,1 µM,100
c1cnn2ncc(-c3ccnc(N4CCC45COC5)n3)c2c1,binding,,1 µM,66
CNC(=O)[C@@H]1CC[C@@H](n2c(-c3ccc4cnccc4c3)nc3ccc(C(=O)NCc4cccc(C(N)=O)c4)cc32)C1,binding,competition with immobilised ligand,1 µM,87
